Assay results reported in ChEMBL document CHEMBL3085677, “Novel coumarin-3-carboxamides bearing N-benzylpiperidine moiety as potent acetylcholinesterase inhibitors” (Eur J Med Chem, 2013).
Activity calls are given as the source filed them. The calls are words filed in the database; no cut-off is given here.

How the values were obtained:
[1] = Selectivity index, ratio of IC50 for equine serum BChE to IC50 for electric eel AChE
How it was run: (§1)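 Ellman-type assay at 25 °C with eel AChE (Type V-S) or equine serum BuChE, added as a 2.5 unit/mL enzyme solution. Medium was 0.1 M phosphate buffer pH 8.0 with DTNB added from a 0.01 M solution. Inhibitor was preincubated 15 min before acetylthiocholine or butyrylthiocholine iodide. ΔA412 was read over 6 min, corrected against a non-enzymatic blank. Five concentrations in triplicate gave 20–80% inhibition. IC50 came graphically from log-concentration curves, mean of three experiments; SI = IC50 BuChE/IC50 AChE.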

[2] = molecular target: Acetylcholinesterase (Electrophorus electricus, UniProt O42275); assay: Inhibition of electric eel AChE using acetylcholine as substrate preincubated for 15 mins prior to substrate addition by Ellman's method
Sequence of Acetylcholinesterase (O42275 whole entry): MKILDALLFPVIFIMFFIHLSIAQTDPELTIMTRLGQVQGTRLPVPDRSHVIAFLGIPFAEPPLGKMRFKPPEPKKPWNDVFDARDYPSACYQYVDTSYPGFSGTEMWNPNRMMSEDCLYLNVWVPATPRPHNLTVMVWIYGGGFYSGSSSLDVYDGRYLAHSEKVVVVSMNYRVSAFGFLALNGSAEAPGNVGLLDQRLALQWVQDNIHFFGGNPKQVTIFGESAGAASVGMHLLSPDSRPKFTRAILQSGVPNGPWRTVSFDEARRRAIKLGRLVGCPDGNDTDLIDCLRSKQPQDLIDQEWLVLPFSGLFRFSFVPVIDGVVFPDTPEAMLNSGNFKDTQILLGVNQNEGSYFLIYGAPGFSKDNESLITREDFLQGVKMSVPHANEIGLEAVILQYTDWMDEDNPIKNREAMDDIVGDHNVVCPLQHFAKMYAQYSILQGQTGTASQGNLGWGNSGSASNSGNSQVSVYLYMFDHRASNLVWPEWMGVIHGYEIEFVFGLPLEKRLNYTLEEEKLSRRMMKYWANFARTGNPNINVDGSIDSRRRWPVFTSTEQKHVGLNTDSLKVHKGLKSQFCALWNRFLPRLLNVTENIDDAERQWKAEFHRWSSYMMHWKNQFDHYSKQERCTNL

[3] = molecular target: Cholinesterase (Equus caballus, UniProt P81908); assay: Inhibition of equine serum BChE using butyrylthiocholine iodide as substrate preincubated for 15 mins prior to substrate addition by Ellman's method; how it was run: as §1
Sequence of Cholinesterase (P81908 whole entry): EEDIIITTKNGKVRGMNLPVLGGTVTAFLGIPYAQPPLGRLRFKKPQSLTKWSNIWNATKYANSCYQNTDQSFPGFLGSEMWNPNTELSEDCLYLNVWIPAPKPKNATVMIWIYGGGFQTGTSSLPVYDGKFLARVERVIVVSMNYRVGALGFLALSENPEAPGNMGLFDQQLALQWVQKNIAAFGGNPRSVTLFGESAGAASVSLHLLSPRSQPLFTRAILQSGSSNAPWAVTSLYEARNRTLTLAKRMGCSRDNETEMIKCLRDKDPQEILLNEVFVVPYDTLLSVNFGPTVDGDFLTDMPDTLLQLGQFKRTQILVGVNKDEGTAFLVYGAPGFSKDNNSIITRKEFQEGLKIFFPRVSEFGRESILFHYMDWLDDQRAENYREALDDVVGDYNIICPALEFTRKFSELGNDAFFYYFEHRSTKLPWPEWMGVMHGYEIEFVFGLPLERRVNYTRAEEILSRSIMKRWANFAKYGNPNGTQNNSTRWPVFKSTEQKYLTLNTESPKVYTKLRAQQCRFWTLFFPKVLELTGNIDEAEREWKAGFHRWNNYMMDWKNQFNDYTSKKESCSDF

[4] = test system: PC-12; assay: Protection against H2O2-induced cell death in rat PC12 cells pretreated at 1 to 100 uM for 3 hrs before H2O2 challenge using DAPI staining method; type: functional, cell-based
How it was run: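 Rat PC12 cells grown in RPMI 1640 with 10% FCS and penicillin/streptomycin, plated at 10^4 cells/well. Held 2 days serum-free, then given NGF 50 ng/ml for 5 days until neurites formed. Pretreated 3 h at three compound levels before H2O2 challenge. Apoptosis judged by DAPI added to live cells for 20 min. Viability read by MTT after 24 h.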

[5] = Cytotoxicity against rat PC12 cells at 1 to 100 uM after 24 hrs by MTT assay; type: cell-based; conditions: pc-12, 24 h
[6] = molecular target: Acetylcholinesterase (Electrophorus electricus) (UniProt O42275); assay: Mixed-type inhibition of electric eel AChE using acetylcholine as substrate by Lineweaver-Burk plot method
Sequence of Acetylcholinesterase (Electrophorus electricus) (O42275 24-633 limits assumed): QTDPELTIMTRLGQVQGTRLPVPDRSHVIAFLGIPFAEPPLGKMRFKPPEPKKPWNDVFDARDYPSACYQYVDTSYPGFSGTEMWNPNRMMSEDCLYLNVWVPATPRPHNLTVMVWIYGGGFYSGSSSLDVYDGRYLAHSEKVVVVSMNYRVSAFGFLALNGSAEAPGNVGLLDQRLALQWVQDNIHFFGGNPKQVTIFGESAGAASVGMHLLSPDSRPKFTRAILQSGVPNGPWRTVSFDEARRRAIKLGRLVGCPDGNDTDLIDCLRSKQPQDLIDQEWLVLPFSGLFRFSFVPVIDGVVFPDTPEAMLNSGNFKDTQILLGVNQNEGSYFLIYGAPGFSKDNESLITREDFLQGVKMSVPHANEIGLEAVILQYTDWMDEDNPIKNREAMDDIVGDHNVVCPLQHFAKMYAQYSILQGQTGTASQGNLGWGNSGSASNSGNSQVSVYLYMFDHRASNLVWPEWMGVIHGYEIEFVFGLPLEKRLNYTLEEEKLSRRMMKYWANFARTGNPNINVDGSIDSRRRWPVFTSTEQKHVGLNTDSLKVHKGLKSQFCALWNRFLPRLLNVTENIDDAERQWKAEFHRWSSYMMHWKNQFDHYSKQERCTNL
How it was run: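 Kinetics used eel AChE with inhibitor fixed at 0.357, 3.57 or 11.9 nM. Initial velocities were measured across several acetylthiocholine concentrations. Reciprocal velocity (1/v) was plotted against 1/[ATCh] (double-reciprocal plot).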

[7] = molecular target: Acetylcholinesterase (Electrophorus electricus) (UniProt O42275); assay: Ratio of donepezil IC50 to compound IC50 for electric eel AChE using acetylcholine as substrate preincubated for 15 mins prior to substrate addition by Ellman's method

Row | Compound | Ratio IC50 [1] | IC50 [2] | IC50 [3] | Activity [4] | Activity [5] | inhibition [6] | Ratio IC50 [7]
1 | COc1cccc2cc(C(=O)NC3CCN(Cc4ccccc4)CC3)c(=O)oc12 | 32 | 0.633 µM | 20 µM |  |  |  | 
2 | O=C(NC1CCN(Cc2ccccc2)CC1)c1cc2cc(Br)ccc2oc1=O | 1400 | 0.03 µM | 42 µM |  |  |  | 
3 | O=C(NCCC1CCN(Cc2ccccc2)CC1)c1cc2cc(O)ccc2oc1=O | 222 | 0.07 µM | 15.6 µM |  |  |  | 
4 | O=C(NCCC1CCN(Cc2ccccc2)CC1)c1cc2cc(Br)ccc2oc1=O | 210 | 0.002 µM | 0.42 µM | Active | Non-toxic |  | 
5 | O=C(NC1CCN(Cc2ccccc2)CC1)c1cc2cc([N+](=O)[O-])ccc2oc1=O | 51 | 0.43 µM | 22 µM |  |  |  | 
6 | O=C(NC1CCN(Cc2ccccc2)CC1)c1cc2ccccc2oc1=O | 14 | 1.2 µM | 17 µM |  |  |  | 
7 | COc1cccc2cc(C(=O)NCCC3CCN(Cc4ccccc4)CC3)c(=O)oc12 | 9000 | 0.002 µM | 18 µM |  |  |  | 
8 | COc1ccc2cc(C(=O)NC3CCN(Cc4ccccc4)CC3)c(=O)oc2c1 | 147 | 0.183 µM | 27 µM |  |  |  | 
9 | O=C(NC1CCN(Cc2ccccc2)CC1)c1cc2ccc(O)cc2oc1=O | 32 | 1.7 µM | 55 µM |  |  |  | 
10 | O=C(NCCC1CCN(Cc2ccccc2)CC1)c1cc2ccc(O)cc2oc1=O | 321 | 0.143 µM | 46 µM |  |  |  | 
11 | COc1ccc2cc(C(=O)NCCC3CCN(Cc4ccccc4)CC3)c(=O)oc2c1 | 71 | 0.005 µM | 0.357 µM | Active | Non-toxic |  | 
12 | O=C(NCCC1CCN(Cc2ccccc2)CC1)c1cc2cc([N+](=O)[O-])ccc2oc1=O | 26300 | 0.0003 µM | 7.9 µM | Active | Non-toxic | Active | 46
13 | O=C(NCCC1CCN(Cc2ccccc2)CC1)c1cc2ccccc2oc1=O | 14 | 0.026 µM | 0.371 µM |  |  |  | 
